Test results as given in ChEMBL document CHEMBL4304839, “Development of a novel class of peroxisome proliferator-activated receptor (PPAR) gamma ligands as an anticancer agent with a unique binding mode based on a non-thiazolidinedione scaffold” (Bioorg Med Chem, 2019).
Active and inactive are the calls of the source. The rule behind the calls is not given here.

What was measured:
[1] = Intrinsic clearance in human liver microsomes incubated for 30 mins in presence of NADPH by LC-MS/MS analysis
[2] = target: T1, Peroxisome proliferator-activated receptor gamma (Homo sapiens) (UniProt P37231); experiment: Agonist activity at PPARgamma in human MKN45 cells assessed as induction of cell aggregation incubated for 5 days by Hoechst 33342 staining based IN cell analyzer method relative to (E)-3-(1-(8-((4-methyl-2-propyl-1H-benzo[d]imidazol-1-yl)methyl)dibenzo[b,e]oxepin-11(6H)-ylidene)ethyl)-1,2,4-oxadiazol-5(4H)-one
T1 sequence (whole entry): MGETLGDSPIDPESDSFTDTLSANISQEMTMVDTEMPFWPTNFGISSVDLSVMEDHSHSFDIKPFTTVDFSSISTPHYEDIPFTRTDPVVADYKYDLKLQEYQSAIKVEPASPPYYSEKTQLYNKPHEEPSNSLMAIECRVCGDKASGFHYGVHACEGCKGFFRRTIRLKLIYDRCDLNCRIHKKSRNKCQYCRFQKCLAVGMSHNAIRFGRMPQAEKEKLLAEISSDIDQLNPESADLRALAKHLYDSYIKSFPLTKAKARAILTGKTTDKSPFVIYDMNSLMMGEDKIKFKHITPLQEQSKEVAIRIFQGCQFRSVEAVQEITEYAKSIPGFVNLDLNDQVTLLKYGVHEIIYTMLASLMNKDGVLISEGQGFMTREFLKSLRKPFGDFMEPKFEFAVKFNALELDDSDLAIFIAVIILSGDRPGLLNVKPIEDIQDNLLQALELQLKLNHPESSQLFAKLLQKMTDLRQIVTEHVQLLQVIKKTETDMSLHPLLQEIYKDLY
Outline: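 MKN45 cells in RPMI1640 with 10% FBS at 37 °C, 5% CO2, seeded 2500 cells/well and exposed to compound 1-1000 nM (n = 3 per concentration) for 5 days. Nuclei stained with Hoechst 33342, imaged on IN Cell Analyzer, nuclear area computed. Maximum activity expressed as % of reference compound maximum; EC50 = concentration giving 50% of own maximum.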

[3] = target: T2, Peroxisome proliferator-activated receptor gamma (Homo sapiens, UniProt P37231); experiment: Transactivation of chimeric GAL4-fused human PPARgamma transfected in HEK293EBNA cells measured at 24 hrs after drug treatment by steady-Glo luciferase assay reagent based luminescence assay; type: cell-based
T2 sequence (P37231 whole entry): T1 sequence (whole entry)
Outline: (§1)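 HEK293EBNA cells in DMEM with 10% FBS, 37 °C, 5% CO2, transiently co-transfected with pM-human PPARγ/GAL4 expression vector and pZAC19-Luc reporter; 24 h later plated and treated with compound 1-3000 nM (n = 3 per concentration), diluted from DMSO in unsupplemented DMEM, for 24 h. Steady-Glo luciferase readout, normalized to pioglitazone 1000 nM (100%); EC50 at 50% of own maximum.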

[4] = target: T1, Peroxisome proliferator-activated receptor gamma (Homo sapiens); experiment: Transactivation of chimeric GAL4-fused human PPARgamma transfected in HEK293EBNA cells measured at 24 hrs after drug treatment by steady-Glo luciferase assay reagent based luminescence assay relative to pioglitazone; type: cell-based; outline: as §1
[5] = AUC in BALB/c mouse at 10 mg/kg, po by LC-MS/MS analysis; type: ADME, organism-based; conditions: in vivo
Outline: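 Male BALB/c mice, single oral dose 10 mg/kg (n = 2). Tail-vein blood at set times, plasma protein-precipitated with acetonitrile plus internal standard, LC-MS/MS (APCI, positive ion), quantified against standard curve in control plasma; AUC by noncompartmental analysis of concentration-time profile.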

[6] = Toxicity in C57BL/6 mouse assessed as hematocrit level at 40 mg/kg (reference value: 45%); type: organism-based; conditions: in vivo
Homo sapiens [7] = experiment: Antitumour activity against human AsPC1/AG1 cells xenografted in SCID mouse assessed as saturated level of reduction in tumor volume at >25 mg/kg, po bid for 14 days starting from 7th day post tumor inoculation and measured after 10 days; type: functional, organism-based
Outline: (§2)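 Male SCID mice (8 weeks) inoculated s.c. with 3×10^7 AsPC-1/AG1 cells; from day 7, randomized by tumour volume into groups of 5 given 12.5, 25, 50 or 100 mg/kg or 0.5% MC400 vehicle orally twice daily for 14 days. Volume = 0.5 × major × minor² measured twice weekly; relative volume V/V0 versus day 0; Steel test, P < 0.05.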

Homo sapiens [8] = experiment: Antitumour activity against human AsPC1/AG1 cells xenografted in SCID mouse assessed as increase in cell differentiation marker krt20 mRNA expression level at 100 mg/kg, po bid for 14 days starting from 7th day post tumor inoculation and measured at 4 hrs post last dose by qRT-PCR analysis; type: functional, organism-based
Outline: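 Male SCID mice bearing s.c. AsPC-1/AG1 tumours (3×10^7 cells in PBS), dosed orally twice daily for 14 days from day 7 after inoculation; vehicle 0.5% MC400. Tumours collected 4 h after last dose; angptl4 and krt20 mRNA measured by qPCR, fold induction relative to baseline.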

Homo sapiens [9] = experiment: Antitumour activity against human AsPC1/AG1 cells xenografted in SCID mouse assessed as increase in angptl4 mRNA expression at 100 mg/kg, po bid for 14 days starting from 7th day post tumor inoculation and measured at 4 hrs post last dose by qRT-PCR analysis
[10] = Toxicity in Crlj:CD1(ICR) mouse assessed as serum hematocrit value at 200 mg/kg, po bid for 4 days by micro-hematocrit method (reference value: 44.1%); type: organism-based; conditions: in vivo, 96 h
Homo sapiens [11] = experiment: Antitumour activity against human AsPC1/AG1 cells xenografted in SCID mouse assessed as reduction in tumor volume at 12.5 to 100 mg/kg, po bid for 14 days starting from 7th day post tumor inoculation; type: functional, organism-based; outline: as §2
[12] = Toxicity in Crlj:CD1(ICR) mouse assessed as serum hematocrit value at 50 mg/kg, po bid for 4 days by micro-hematocrit method (reference value: 44.1%); type: organism-based; conditions: in vivo, 96 h
[13] = Antitumour activity against human AsPC1/AG1 cells xenografted in SCID mouse assessed as minimal dose required for reduction in tumor volume administered orally bid for 14 days starting from 7th day post tumor inoculation; type: functional; conditions: ASPC1, po, 336 h, read-out: MED; outline: as §2

Structure (SMILES)	CLint scaled at 0.5 h [1] [mL/min/kg]	Emax [2] [%]	EC50 [3] [nM]	Emax [4] [%]	AUC [5] [ng·h/mL]	also measured
CCCc1nc2ccccc2n1Cc1ccc2c(c1)COc1c(F)cccc1/C2=C(\C)c1noc(=O)[nH]1	377	101	4.4	8.7	–	–
C/C(=C1/c2ccc(Cc3c(C4CC4)nc4cc(F)ccn34)cc2COc2cc(F)ccc21)c1noc(=O)[nH]1	–	112	13	13.5	5510	–
C/C(=C1/c2ccc(Cc3c(C4CC4)nc4ccccn34)cc2COc2cc(F)ccc21)c1noc(=O)[nH]1	–	106	19	9.8	3750	–
CCCc1nc2ccccc2n1Cc1ccc2c(c1)COc1cc(F)ccc1/C2=C(\C)c1noc(=O)[nH]1	–	104	–	11.7	1480	–
CCCc1nc2c(C)cccc2n1Cc1ccc2c(n1)COc1ccccc1/C2=C(\C)c1noc(=O)[nH]1	> 415	–	86	–	–	–
COCc1nc2cc(Cl)ccn2c1Cc1ccc2c(c1)COc1cc(F)ccc1/C2=C(\C)c1noc(=O)[nH]1	–	106	–	9	2450	–
C/C(=C1/c2ccc(Cn3c(C4CC4)nc4cscc43)cc2COc2cc(F)ccc21)c1noc(=O)[nH]1	41.7	105	21	13.7	196	–
C/C(=C1/c2ccc(Cc3c(C4CC4)nc4c5c(ccn34)OCC5)cc2COc2cc(F)ccc21)c1noc(=O)[nH]1	33.3	110	23	9.7	8760	–
C/C(=C1/c2ccc(Cn3c(C4CC4)nc4c(Cl)nccc43)cc2COc2cc(F)ccc21)c1noc(=O)[nH]1	167	105	24 to 59	13.7	–	–
C/C(=C1/c2ccc(Cn3c(C4CC4)nc4c(Cl)ccnc43)cc2COc2cc(F)ccc21)c1noc(=O)[nH]1	38.3	101	32 to 38	10.3	–	–
C/C(=C1/c2ccc(Cc3c(C4CC4)nc4ccc(Cl)cn34)cc2COc2cc(F)ccc21)c1noc(=O)[nH]1	66.7	102	11	15.1	1710	–
C/C(=C1/c2ccc(Cc3c(C4CC4)nc4cc(Cl)ccn34)cc2COc2cc(F)ccc21)c1noc(=O)[nH]1	–	101	3.6	12.6	10200	–
COCc1nc2c(Cl)cccn2c1Cc1ccc2c(c1)COc1cc(F)ccc1/C2=C(\C)c1noc(=O)[nH]1	21.7	96	7.3	7.4	1090	–
CCc1ccc(CCOc2ccc(CC3SC(=O)NC3=O)cc2)nc1 (centres undefined) [PIOGLITAZONE]	–	–	–	–	–	Activity [6]: 41%
CCCc1nc2c(C)cccc2n1Cc1ccc2c(c1)OCc1ncccc1/C2=C(\C)c1noc(=O)[nH]1	34.3	–	2190	–	–	–
CCCc1nc2c(C)cccc2n1Cc1ccc2c(c1)COc1ccccc1/C2=C(\C)c1noc(=O)[nH]1	> 415	–	–	–	–	–
C/C(=C1/c2ccc(Cc3c(C4CC4)nc4c(Cl)cccn34)cc2COc2cc(F)ccc21)c1noc(=O)[nH]1	–	103	–	10.6	6890	inhibition (Homo sapiens [7]): Active; Activity (Homo sapiens [8]): Active; Activity (Homo sapiens [9]): Active; Activity [10]: 42%; inhibition (Homo sapiens [11]): Active; Activity [12]: 42.9%; minimal effective dose [13]: 12.5 to 25 mg/kg
CCCc1nc2ccccc2n1Cc1ccc2c(c1)COc1ccc(F)cc1/C2=C(\C)c1noc(=O)[nH]1	> 415	102	–	6.9	–	–
